Measurements from different studies.
Long-chain-fatty-acid--AMP ligase FadD28: Long-chain-fatty-acid--AMP ligase FadD28 (Mycobacterium tuberculosis, UniProt P9WQ59)
HTR7: 5-hydroxytryptamine receptor 7 (HTR7, Homo sapiens, UniProt P34969)
Neuronal acetylcholine receptor subunit alpha-4/beta-2: Neuronal acetylcholine receptor subunit alpha-4/beta-2 (Mus musculus, UniProt O70174+Q9ERK7)

| SMILES | target | test | conditions | measurement | value |
| --- | --- | --- | --- | --- | --- |
| CCCCCCCCCCCC(=O)NS(=O)(=O)OC[C@H]1O[C@@H](n2cnc3c(N)ncnc32)[C@H](O)[C@@H]1O | Long-chain-fatty-acid--AMP ligase FadD28 | enzyme activity, inhibitor |  | Ki | 6000 nM |
| CN(C)CCc1c[nH]c2ccccc12 | HTR7 | ligand displacement, radioligand |  | Ki | 210 nM |
| CCCCCCCCCCCCCC(=O)NS(=O)(=O)OC[C@H]1O[C@@H](n2cnc3c(N)nc(C#CCOCCOCCOCCNC(=O)c4ccc(C(=O)O)c(-c5c6ccc(=[N+](C)C)cc-6oc6cc(N(C)C)ccc56)c4)nc32)[C@H](O)[C@@H]1O | Long-chain-fatty-acid--AMP ligase FadD28 | binding, FP |  | Kd | 245 nM |
| CN1[C@@H]2CC[C@H]1C=C(c1cncc(Br)c1)C2 | Neuronal acetylcholine receptor subunit alpha-4/beta-2 | ligand displacement, radioligand | cell membranes | Ki | 2.31 nM |
| FC(F)(F)c1cccc(N2CCNCC2)c1 | HTR7 | ligand displacement, radioligand | cell membranes | Ki | 1620 nM |
| CCCCCCCCCCCCCC(=O)NS(=O)(=O)OC[C@H]1O[C@@H](n2cnc3c(N)ncnc32)[C@H](O)[C@@H]1O | Long-chain-fatty-acid--AMP ligase FadD28 | binding, ITC |  | Kd | 365 nM |
| CC[C@@H](CO)NC(=O)[C@@H]1C=C2c3cccc4c3c(cn4C)C[C@H]2N(C)C1 | HTR7 | ligand displacement, radioligand | cell membranes | Ki | 32 nM |
| N#Cc1ccc(C(=O)NOCc2ccc(C(F)(F)F)cc2)cc1 | NAD-dependent protein deacylase sirtuin-6 (SIRT6, Homo sapiens, UniProt Q8N6T7) | enzyme activity, inhibitor, fluorescence |  | IC50 | 14900 nM |
| CNC(C)C/C=C/c1cncc(C#Cc2ccccc2)c1 (stereo not drawn) | Neuronal acetylcholine receptor subunit alpha-4/beta-2 | ligand displacement, radioligand | cell membranes | Ki | 134 nM |
